Data from ChEMBL document CHEMBL3739271, “Synthesis and evaluation of a series of resveratrol analogues as potent anti-cancer agents that target tubulin” (2015).
The source made the active and inactive calls.

Assays:
[1] = Cytotoxicity against human Hs578T cells by SRB assay; format: functional; conditions: Hs-578T
Outline: (§1)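 NCI 60 human tumor cell line panel, sulforhodamine B (SRB) protein-stain read-out. Compounds were first screened at a single dose of 10^-5 M, and selected compounds were then tested in a five-dose format. GI50 is the drug concentration giving a 50% reduction in net protein increase relative to control cells.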

[2] = Cytotoxicity against human SW620 cells by SRB assay; format: functional; conditions: SW-620; outline: as §1
NCI-H23 = assay: Cytotoxicity against human NCI-H23 cells by SRB assay; format: functional; outline: as §1
[3] = Cytotoxicity against human COLO205 cells by SRB assay; format: functional; conditions: COLO 205; outline: as §1
MV4-11 [4] = assay: Anti-leukemia activity against human MV4-11 cells after 48 hrs by Annexin-V staining; format: functional; conditions: MV4-11, 48 h, read-out: LD50 (the source's name)
Outline: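 MV4-11 AML cells exposed to increasing compound concentrations for 24 and 48 h. Viability measured by Annexin V/7-AAD staining and expressed as percent Annexin V-/7-AAD- cells relative to control. N = 5, error bars SD. LD50 values derived from these curves.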

CAKI-1 = assay: Cytotoxicity against human CAKI-1 cells by SRB assay; format: functional; outline: as §1
[5] = Cytotoxicity against human HCT116 cells by SRB assay; format: functional; conditions: HCT-116; outline: as §1
MDA-MB-468 = assay: Cytotoxicity against human MDA-MB-468 cells by SRB assay; format: functional; outline: as §1
U-251 = assay: Cytotoxicity against human U251 cells by SRB assay; format: functional; outline: as §1
[6] = Cytotoxicity against human HL-60(TB) cells by SRB assay; format: functional
Outline: (§2)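 NCI 60-cell-line panel using sulforhodamine B protein stain. Initial single-dose screen at 10^-5 M, then five-dose testing. GI50 is the drug concentration giving a 50% reduction in net protein increase relative to control cells.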

NCI-H522 = assay: Cytotoxicity against human NCI-H522 cells by SRB assay; format: functional; outline: as §1
[7] = Cytotoxicity against human HCT15 cells by SRB assay; format: functional; conditions: HCT-15; outline: as §1
HT-29 = assay: Cytotoxicity against human HT-29 cells by SRB assay; format: functional; outline: as §1
[8] = Cytotoxicity against human OVCAR4 cells by SRB assay; format: functional; conditions: OVCAR-4; outline: as §1
MCF7 = assay: Cytotoxicity against human MCF7 cells by SRB assay; format: functional; outline: as §1
SK-MEL-5 = assay: Cytotoxicity against human SK-MEL-5 cells by SRB assay; format: functional; outline: as §1
[9] = Cytotoxicity against human SF539 cells by SRB assay; format: functional; conditions: SF-539; outline: as §1
[10] = Cytotoxicity against human SNB19 cells by SRB assay; format: functional; conditions: SNB-19; outline: as §1
MV4-11 [11] = assay: Inhibition of alpha-tubulin polymerization in human MV4-11 cells at 25 to 100 nM after 2 hrs by Western blotting; format: cell-based
Outline: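 MV4-11 cells treated for 2 hours at 25, 50 and 100 nM. Microtubule polymerization then assessed by immunoblot.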

[12] = Cytotoxicity against human HOP62 cells by SRB assay; format: functional; conditions: HOP-62; outline: as §1
KM12 = assay: Cytotoxicity against human KM12 cells by SRB assay; format: functional; outline: as §1
CCRF-CEM = assay: Cytotoxicity against human CCRF-CEM cells by SRB assay; format: functional; outline: as §1
MDA-MB-435 = assay: Cytotoxicity against human MDA-MB-435 cells by SRB assay; format: functional; outline: as §1
[13] = Cytotoxicity against human HCC2998 cells by SRB assay; format: functional; conditions: HCC 2998; outline: as §1
SR = assay: Cytotoxicity against human SR cells by SRB assay; format: functional; outline: as §1
[14] = Cytotoxicity against human SF268 cells by SRB assay; format: functional; conditions: SF-268; outline: as §1
[15] = Cytotoxicity against human OVCAR3 cells by SRB assay; format: functional; conditions: OVCAR-3; outline: as §1
[16] = Cytotoxicity against human SNB75 cells by SRB assay; format: functional; conditions: SNB-75; outline: as §1
[17] = Cytotoxicity against human RPMI8226 cells by SRB assay; format: functional; conditions: RPMI-8226; outline: as §1
A498 = assay: Cytotoxicity against human A498 cells by SRB assay; format: functional; outline: as §1
[18] = Cytotoxicity against human LOXIMVI cells by SRB assay; format: functional; conditions: LOX IMVI; outline: as §2
[19] = Cytotoxicity against human HOP92 cells by SRB assay; format: functional; conditions: HOP-92; outline: as §1
[20] = Cytotoxicity against human SKOV3 cells by SRB assay; format: functional; conditions: SK-OV-3; outline: as §1
SK-MEL-2 = assay: Cytotoxicity against human SK-MEL-2 cells by SRB assay; format: functional; outline: as §1
[21] = Cytotoxicity against human IGROV1 cells by SRB assay; format: functional; conditions: IGROV-1; outline: as §2
ACHN = assay: Cytotoxicity against human ACHN cells by SRB assay; format: functional; outline: as §1
[22] = Cytotoxicity against human SF295 cells by SRB assay; format: functional; conditions: SF-295; outline: as §1
SK-MEL-28 = assay: Cytotoxicity against human SK-MEL-28 cells by SRB assay; format: functional; outline: as §1
[23] = Cytotoxicity against human MOLT4 cells by SRB assay; format: functional; conditions: MOLT-4; outline: as §1
MDA-MB-231 = assay: Cytotoxicity against human MDA-MB-231 cells by SRB assay; format: functional; outline: as §1
A549 = assay: Cytotoxicity against human A549 cells by SRB assay; format: functional; outline: as §1
K562 = assay: Cytotoxicity against human K562 cells by SRB assay; format: functional; outline: as §1
[24] = Cytotoxicity against human UACC62 cells by SRB assay; format: functional; conditions: UACC-62; outline: as §1
NCI/ADR-RES = assay: Cytotoxicity against human NCI/ADR-RES cells by SRB assay; format: functional; outline: as §1
786-0 = assay: Cytotoxicity against human 786-0 cells by SRB assay; format: functional; outline: as §1
M14 = assay: Cytotoxicity against human M14 cells by SRB assay; format: functional; outline: as §1
[25] = Cytotoxicity against human UO31 cells by SRB assay; format: functional; conditions: UO-31; outline: as §1

COc1ccc(/C=C(\C#N)c2cc(OC)c(OC)c(OC)c2)cc1O
2990 nM: GI50 [3]
10 nM: GI50 (U-251) | GI50 [20]
3180 nM: GI50 (HT-29)
38.6 nM: CC50 (MV4-11 [4])
50 nM: GI50 [22]
20 nM: GI50 [13]
< 10 nM: GI50 [1] | GI50 [2] | GI50 (NCI-H23) | GI50 [5] | GI50 (MDA-MB-468) | GI50 [6] | GI50 (NCI-H522) | GI50 [7] | GI50 [8] | GI50 (MCF7) | GI50 (SK-MEL-5) | GI50 [9] | GI50 [10] | GI50 [12] | GI50 (KM12) | GI50 (CCRF-CEM) | GI50 (MDA-MB-435) | GI50 (SR) | GI50 [14] | GI50 [15] | GI50 [16] | GI50 [17] | GI50 (A498) | GI50 [18] | GI50 [19] | GI50 (SK-MEL-2) | GI50 [21] | GI50 (ACHN) | GI50 [23] | GI50 (MDA-MB-231) | GI50 (A549) | GI50 (K562) | GI50 [24] | GI50 (NCI/ADR-RES) | GI50 (786-0) | GI50 (M14) | GI50 [25]
active: inhibition (MV4-11 [11])
30 nM: GI50 (CAKI-1)
1010 nM: GI50 (SK-MEL-28)

COc1ccc(/C=C(/C#N)c2ccc(OC)c(OC)c2)cc1O
580 nM: GI50 [22]
50 nM: GI50 (U-251) | GI50 (SK-MEL-5) | GI50 [17] | GI50 [20] | GI50 (MDA-MB-231)
409 nM: CC50 (MV4-11 [4])
10 nM: GI50 (NCI-H522)
1070 nM: GI50 [8]
80 nM: GI50 (NCI-H23) | GI50 [14]
1260 nM: GI50 [3]
240 nM: GI50 (786-0)
1270 nM: GI50 (SK-MEL-28)
30 nM: GI50 [1] | GI50 [5] | GI50 [6] | GI50 [7] | GI50 (MCF7) | GI50 [12] | GI50 (SR) | GI50 (K562)
860 nM: GI50 [19]
70 nM: GI50 [18] | GI50 [21] | GI50 [23]
620 nM: GI50 (HT-29)
420 nM: GI50 (CAKI-1)
20 nM: GI50 [9] | GI50 [15] | GI50 [16] | GI50 (A498) | GI50 (NCI/ADR-RES) | GI50 (M14)
90 nM: GI50 (ACHN) | GI50 [25]
170 nM: GI50 [13]
250 nM: GI50 (A549)
40 nM: GI50 [2] | GI50 (MDA-MB-468) | GI50 [10] | GI50 (KM12) | GI50 (CCRF-CEM)
< 10 nM: GI50 (MDA-MB-435)
